This is an account of results in ChEMBL document CHEMBL5316304, “Collaborative Virtual Screening Identifies a 2-Aryl-4-aminoquinazoline Series with Efficacy in an In Vivo Model of Trypanosoma cruzi Infection” (J Med Chem, 2023).

Values after ≈ are worked out from the molar mass of the structure shown. Active and inactive are the calls of the source. No cut-off for these calls is given here. Where only a bound is given, the exact number is not on record here.

Series [1] in a line: Selectivity index, ratio of IC50 for human U2OS cells to IC50 for intracellular Trypanosoma cruzi infected in human U2OS cells. In kind it is toxicity, cell-based. Conditions: for selectivity ratio: U2OS cells, read-out: Selectivity Index. In a few lines:
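Host U2OS cell counts and intracellular parasite infection ratio were read from the same 72 h DRAQ5-stained confocal imaging assay. CC50 and EC50 came from 4-parameter logistic fits, and the selectivity index is their ratio.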

The test system of series [2] is Trypanosoma cruzi. As to the kind of experiment: Antitrypanosomal activity against intracellular Trypanosoma cruzi infected in human U2OS cells assessed as parasite growth inhibition incubated for 72 hrs by confocal microscopy. The series is classed as functional, organism-based. Conditions: Trypanosoma cruzi, U2OS, 72 h.
The subject of series [3] is Trypanosoma cruzi. As to the kind of experiment: Inhibition of Trypanosoma cruzi CYP51 upto 100 uM by fluorescence based assay.
A short description of series [4]: Intrinsic clearance in mouse liver microsomes at 1 uM incubated for 15 to 30 mins by LC/MS/MS analysis. The series is classed as ADME, Microsome. The settings on record: time 15-30 min.
The nature of series [5]: Half life in Balb/C mouse at 1 mg/kg, iv by LC/MS/MS analysis. The series is classed as ADME, organism-based. Conditions: in vivo. In a few lines:
(§1)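 Female Balb/c mice received a single i.v. dose of 1 mg/kg and a single oral dose of 50 mg/kg. PK parameters came from blood concentration–time profiles. Brain-to-plasma ratio was taken at 0.5 h.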

Series [6] can be described thus: Kinetic solubility of compound in aqueous buffer at pH 6.8 incubated for 16 to 24 hrs by HPLC analysis. The series is classed as physicochemical. Conditions: time 16-24 hrs, read-out: Kinetic_solubility.
Series [7] is described as follows: Cmax in Balb/C mouse at 50 mg/kg, po or 1 mg/kg, iv by LC/MS/MS analysis. Conditions: in vivo. The series is classed as ADME, organism-based. Set-up: dose 50 mg/kg, route po. In a few lines: as §1
A short description of series [8]: Toxicity in Balb/C mouse assessed as drug tolerability at 50 mg/kg, po bid measured after 5 days by LC/MS/MS analysis. In kind it is organism-based. Conditions: in vivo, 120 h, time 5 day. The method, boiled down: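 Healthy female mice, one per group, were dosed orally twice daily for 5 days at 10, 50 or 100 mg/kg, with vehicle controls (0.5% HPMC/0.5% benzyl alcohol/0.4% Tween 80 in water). Readouts were mortality, clinical signs, body weight, food consumption and gross pathology.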

Series [9] in a line: Plasma protein binding in mouse at 2 uM incubated for 6 hrs by LC/MS/MS analysis. In kind it is ADME.
A short description of series [10]: Toxicity in Balb/C mouse assessed as adverse reactions at 50 mg/kg, po by LC/MS/MS analysis. The series is classed as organism-based. The settings on record: in vivo.
Series [11] can be described thus: Permeability of compound incubated for 3 hrs by PAMPA assay. Conditions: read-out: permeability. In kind it is ADME.
Series [12] is described as follows: Ratio of drug level in Balb/C mouse brain to plasma at 50 mg/kg, po or 1 mg/kg, iv measured after 0.5 hrs by LC/MS/MS analysis. The series is classed as ADME, organism-based. The method, boiled down:
as §1

A short description of series [13]: Toxicity in Balb/C mouse assessed as drug tolerability at 50 mg/kg, po by LC/MS/MS analysis. Conditions: in vivo. The series is classed as organism-based.
Series [14] in a line: AUC (0 to last) in Balb/C mouse at 50 mg/kg, po or 1 mg/kg, iv by LC/MS/MS analysis. The series is classed as ADME, organism-based. The arrangement: dose 50 mg/kg, route po. The settings on record: in vivo. In a few lines:
as §1

Series [15] is described as follows: Volume of distribution at steady state in Balb/C mouse plasma at 50 mg/kg, po or 1 mg/kg, iv by LC/MS/MS analysis. In kind it is ADME, organism-based. The settings on record: in vivo. The method, boiled down:
as §1

Series [16] is described as follows: Oral bioavailability in Balb/C mouse plasma at 50 mg/kg by LC/MS/MS analysis. In kind it is ADME, organism-based. Conditions: in vivo.
The nature of series [17]: Selectivity index, ratio of IC50 for human THP-1 cells to IC50 for Leishmania donovani infected in human THP-1 cells. Conditions: read-out: Selectivity Index. The series is classed as toxicity, cell-based.
Series [18] can be described thus: Intrinsic clearance in human liver microsomes at 1 uM incubated for 15 to 30 mins by LC/MS/MS analysis. The series is classed as ADME, Microsome. The settings on record: time 15-30 min.
The nature of series [19]: Cmax in Balb/C mouse at 12.5 mg/kg, po or 2 mg/kg, iv in presence of ABT by LC/MS/MS analysis. In kind it is ADME, organism-based. The arrangement: dose 12.5 mg/kg, route po. The settings on record: in vivo. The method, boiled down:
(§2)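 Female Balb/c mice (n = 3 per route) dosed i.v. 2 mg/kg and p.o. 12.5 mg/kg. 1-Aminobenzotriazole, a CYP450 inhibitor, was given p.o. at 50 mg/kg 2 h before each dose. Parameters were derived from blood concentration–time profiles.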

Series [20] in a line: Half life in Balb/C mouse plasma at 2 mg/kg, iv in presence of ABT by LC/MS/MS analysis. The series is classed as ADME, organism-based. The method, boiled down: as §2
Series [21] is described as follows: Toxicity in Balb/C mouse assessed as drug tolerability at 12.5 mg/kg, po by LC/MS/MS analysis. The series is classed as organism-based. The settings on record: in vivo.
Series [22] can be described thus: Toxicity in BALB/c mouse infected with acute Trypanosoma cruzi CL Brener assessed as adverse effects at 50 mg/kg, po bid. In kind it is organism-based. Conditions: in vivo.
Series [23] can be described thus: AUC (0 to last) in Balb/C mouse at 50 mg/kg, po or 0.1 mg/kg, iv by LC/MS/MS analysis. In kind it is ADME, organism-based. Set-up: dose 50 mg/kg, route po. Conditions: in vivo. The method, boiled down: (§3)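 Female Balb/c mice dosed i.v. 0.1 mg/kg as part of a five-compound cassette, and p.o. 50 mg/kg, without ABT. PK parameters came from concentration–time profiles. Brain-to-plasma ratio was taken at 1 h.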

A short description of series [24]: Oral bioavailability in Balb/C mouse at 12.5 mg/kg in presence of ABT by LC/MS/MS analysis. The series is classed as ADME, organism-based. Conditions: in vivo. In a few lines: as §2
Series [25] in a line: Half life in Balb/C mouse plasma at 12.5 mg/kg, po in presence of ABT by LC/MS/MS analysis. In kind it is ADME, organism-based. In a few lines:
as §2

The nature of series [26]: Volume of distribution at steady state in Balb/C mouse plasma at 50 mg/kg, po or 0.1 mg/kg, iv by LC/MS/MS analysis. Conditions: in vivo. In kind it is ADME, organism-based. The method, boiled down:
as §3

Series [27] can be described thus: Half life in Balb/C mouse at 50 mg/kg, po by LC/MS/MS analysis. The series is classed as ADME, organism-based. The settings on record: in vivo. The method, boiled down:
as §1

For series [28], the system named is Trypanosoma cruzi. As to the kind of experiment: Antitrypanosomal activity against acute-stage Trypanosoma cruzi CL Brener infected in BALB/c mouse assessed as reduction in parasite burden at 50 mg/kg, po bid administered for 5 days by bioluminescence imaging based analysis relative to control. In kind it is functional. Set-up: scale not given: the % may be the effect or the level left. Conditions: time 5 day.

Series [29] in a line: Cmax in Balb/C mouse at 50 mg/kg, po or 0.1 mg/kg, iv by LC/MS/MS analysis. The arrangement: dose 50 mg/kg, route po. The settings on record: in vivo. The series is classed as ADME, organism-based. In a few lines:
as §3

A short description of series [30]: Volume of distribution at steady state in Balb/C mouse plasma at 12.5 mg/kg, po or 2 mg/kg, iv in presence of ABT by LC/MS/MS analysis. In kind it is ADME, organism-based. The settings on record: in vivo. In a few lines:
as §2

Series [31] can be described thus: AUC (0 to last) in Balb/C mouse at 12.5 mg/kg, po or 2 mg/kg, iv in presence of ABT by LC/MS/MS analysis. In kind it is ADME, organism-based. The arrangement: dose 12.5 mg/kg, route po. The settings on record: in vivo. The method, boiled down: as §2
Series [32] in a line: Ratio of drug level in Balb/C mouse brain to plasma at 50 mg/kg, po or 0.1 mg/kg, iv measured after 1 hr by LC/MS/MS analysis. In kind it is ADME, organism-based. In a few lines:
as §3

The test system of series [33] is Trypanosoma cruzi. Kind of series: Antitrypanosomal activity against acute-stage Trypanosoma cruzi CL Brener infected in BALB/c mouse assessed as reduction in parasite burden at 50 mg/kg, po bid administered for 5 days measured after 14 days by bioluminescence imaging based analysis. The series is classed as functional, organism-based. Conditions: time 14.0 day.

For the compound `Fc1ccc(C2CCN(c3nc(-c4ccccn4)nc4ccccc34)C2)cc1` (stereo not drawn), in series [1], the selectivity ratio came to 9.2. In addition, in series [2], the IC50 turned out to be 410 nM. The inhibition entry in series [3] was “inactive”. In [4], the “intrinsic clearance (CLint)” value was greater than 500 µL/min/mg.
In [5], `CC(C)(Nc1nc(-c2ccccn2)nc2ccccc12)c1ccccn1` had a half-life of 1.13 h. The selectivity ratio in series [1] stood at 25. Besides, the solubility kinetic in [6] is 83 µg/mL (≈ 243 µM). In [7], this compound came in with a Cmax of 6240 ng/mL. The IC50 in [2] is 1000 nM. The values for the Activity entry in series [8], in [10] and in series [13] were “Toxic”, “Non-Toxic” and “Non-Toxic”, respectively. For the same compound, the PPB in series [9] came to 94.2%. Further, the Papp at 3 h in [11] was found to be 25.8 ×10⁻⁶ cm/s. The BPR in [12] came out at 1.6. The compound further returned an AUC(0-t) in series [14] of 59900 ng·h/mL. In series [15], the Vdss was 0.909 L/kg. The F in [16] is given as greater than 100%.
As to `Cc1nc(-c2ccccn2)nc(NCc2ccccc2)c1Cl`, the selectivity ratio in series [17] was greater than 2.5. Further, the IC50 in series [2] is greater than 50000 nM.
For the compound `c1ccc(-c2nc(N3CCC(c4ccccn4)C3)c3ccccc3n2)nc1` (racemic) [listing 1 of 2 here], the CLint in series [18] worked out at 73 µL/min/mg. The Cmax in [19] was 4243 ng/mL; in [29], 3360 ng/mL. Also, the half-life was 1 h in series [20], 3.3 h in [25] and 7.2 h in [27]. For the same compound, the Activity entry was “Toxic” in [21]; “Non-Toxic” in [22]; 89.9% in series [28]; “Non-Toxic” in series [8]; “Non-Toxic” in series [13]. Moreover, in series [1], the “Selectivity Index” value amounted to 9.1. Further, the values for the AUC(0-t) in series [23] and in [31] were 9610 ng·h/mL and 26900 ng·h/mL, respectively. In addition, the values for the F in series [24] and in [16] were 67% and 50%, respectively. For the same compound, the Vdss in series [26] was determined as 0.77 L/kg; in [30] it was 0.94 L/kg. In addition, the solubility kinetic in series [6] worked out at 83 µg/mL (≈ 235 µM). Moreover, the IC50 in series [2] was 790 nM. Besides, the PPB in [9] is reported as 99.9%. Also, the “intrinsic clearance (CLint)” value in series [4] was 258 µL/min/mg. The Papp at 3 h in [11] was 31.9 ×10⁻⁶ cm/s. In series [32], the BPR is given as 1.66.
In series [18], `Cc1cnc(C)c(Nc2nc(-c3ccccn3)nc3ccccc23)c1` came in with a CLint of less than 1 µL/min/mg. For the same compound, the selectivity ratio in series [1] stood at 3.6. Also, the solubility kinetic in series [6] was determined as 31 µg/mL (≈ 94.7 µM). In addition, the IC50 in series [2] came to 14000 nM. In addition, the “intrinsic clearance (CLint)” value in series [4] is 154 µL/min/mg. Also, the Papp at 3 h in [11] is 20.1 ×10⁻⁶ cm/s.
Turning to `c1ccc(-c2nc(N3CCC(c4ccccn4)C3)c3ccccc3n2)nc1` (racemic) [listing 2 of 2 here], the outcome in [33] was inactive.
In series [18], `c1ccc(-c2nc(N3CCc4ccccc4C3)c3ccccc3n2)nc1` came in with a CLint of 150 µL/min/mg. Further, in series [1], the selectivity ratio worked out at 6.6. The solubility kinetic in series [6] is 10 µg/mL (≈ 29.5 µM). Besides, the IC50 in series [2] was 720 nM. Besides, in series [4], the “intrinsic clearance (CLint)” value was 464 µL/min/mg. Further, the Papp at 3 h in series [11] was found to be 40.8 ×10⁻⁶ cm/s.
In the case of `CCn1cc2nc(-c3ccccn3)nc(N3CCC(c4ccccn4)C3)c2n1` (stereo not drawn), the CLint in series [18] was less than 1 µL/min/mg. Also, the selectivity ratio in series [1] is 2.8. Further, the solubility kinetic in series [6] is 94 µg/mL (≈ 253 µM). For the same compound, the IC50 in [2] was 100 nM. The “intrinsic clearance (CLint)” value in [4] was determined as 70 µL/min/mg. Further, the Papp at 3 h in series [11] was determined as 22 ×10⁻⁶ cm/s.
